ChEMBL document CHEMBL2429740, “The synthesis and SAR study of phenylalanine-derived (Z)-5-arylmethylidene rhodanines as anti-methicillin-resistant Staphylococcus aureus (MRSA) compounds” (2013)
In brackets after ≈: the same amount, converted by molar mass.

Experiments:
Format in all cases: functional
Staphylococcus aureus [1] = test: Ratio of MIC for methicillin-resistant Staphylococcus aureus CA ATCC BAA-1680 in absence of 10% FBS to MIC for methicillin-resistant Staphylococcus aureus CA ATCC BAA-1680 in presence of 10% FBS
In short: (§1)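 MIC determined by the same turbidity-based microdilution method, once in standard medium and once in medium with 10% fetal serum added, to probe serum protein binding. The ratio is the MIC without serum over the MIC with serum, for each strain.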

Staphylococcus aureus [2] = test: Ratio of MIC for methicillin-resistant Staphylococcus aureus ATCC 700698 in absence of 10% FBS to MIC for methicillin-resistant Staphylococcus aureus ATCC 700698 in presence of 10% FBS; in short: as §1
Staphylococcus aureus [3] = test: Ratio of MIC for methicillin-resistant Staphylococcus aureus ATCC 34404 in absence of 10% FBS to MIC for methicillin-resistant Staphylococcus aureus ATCC 34404 in presence of 10% FBS; in short: as §1
Staphylococcus aureus [4] = test: Ratio of MIC for methicillin-resistant Staphylococcus aureus ST239 HS770 in absence of 10% FBS to MIC for methicillin-resistant Staphylococcus aureus ST239 HS770 in presence of 10% FBS; in short: as §1
Staphylococcus aureus [5] = test: Ratio of MIC for methicillin-resistant Staphylococcus aureus ATCC 700787 in absence of 10% FBS to MIC for methicillin-resistant Staphylococcus aureus ATCC 700787 in presence of 10% FBS; in short: as §1
Staphylococcus aureus [6] = test: Antibacterial activity against methicillin-resistant Staphylococcus aureus ATCC BAA-39 by microdilution technique
Staphylococcus aureus [7] = test: Antibacterial activity against methicillin-resistant Staphylococcus aureus ATCC 700698 by microdilution technique
Staphylococcus aureus [8] = test: Ratio of MIC for methicillin-resistant Staphylococcus aureus ATCC BAA-39 in absence of 10% FBS to MIC for methicillin-resistant Staphylococcus aureus ATCC BAA-39 in presence of 10% FBS; in short: as §1
Staphylococcus aureus [9] = test: Antibacterial activity against methicillin-resistant Staphylococcus aureus CA ATCC BAA-1680 by microdilution technique
Staphylococcus aureus [10] = test: Antibacterial activity against methicillin-resistant Staphylococcus aureus ATCC 34404 by microdilution technique
Staphylococcus aureus [11] = test: Antibacterial activity against methicillin-resistant Staphylococcus aureus ST239 HS770 by microdilution technique
Staphylococcus aureus [12] = test: Antibacterial activity against methicillin-resistant Staphylococcus aureus ATCC 700787 by microdilution technique

Row | Structure (SMILES) | Ratio (Staphylococcus aureus [1]) | Ratio (Staphylococcus aureus [2]) | Ratio (Staphylococcus aureus [3]) | Ratio (Staphylococcus aureus [4]) | Ratio (Staphylococcus aureus [5]) | MIC (Staphylococcus aureus [6]) [µg/mL] | MIC (Staphylococcus aureus [7]) [µg/mL] | Ratio (Staphylococcus aureus [8]) | MIC (Staphylococcus aureus [9]) [µg/mL] | MIC (Staphylococcus aureus [10]) [µg/mL] | MIC (Staphylococcus aureus [11]) [µg/mL] | MIC (Staphylococcus aureus [12]) [µg/mL]
1 | O=C(O)[C@H](Cc1ccccc1)N1C(=O)/C(=C/c2cccc(-c3ccccc3)c2)SC1=S | 2 | 2 | 2 | 2 | 2 | 0.98 (≈ 2.2 µM) | 1.95 (≈ 4.38 µM) | 2 | 1.95 (≈ 4.38 µM) | 0.98 (≈ 2.2 µM) | 1.95 (≈ 4.38 µM) | 1.95 (≈ 4.38 µM)
2 | O=C(O)[C@H](Cc1ccccc1)N1C(=O)/C(=C/c2cccc(Oc3ccc(Cl)c(Cl)c3)c2)SC1=S | 2 | 2 | 2 | 2 | 2 | 1.95 (≈ 3.68 µM) | 1.95 (≈ 3.68 µM) | 2 | 1.95 (≈ 3.68 µM) | 0.98 (≈ 1.85 µM) | – | 3.9 (≈ 7.35 µM)
3 | O=C(O)[C@H](Cc1ccccc1)N1C(=O)/C(=C/c2cccc(OCCc3ccccc3)c2)SC1=S | – | – | – | – | – | 31.2 (≈ 63.8 µM) | 31.2 (≈ 63.8 µM) | – | 15.6 (≈ 31.9 µM) | 31.2 (≈ 63.8 µM) | 15.6 (≈ 31.9 µM) | 31.2 (≈ 63.8 µM)
4 | O=C(O)[C@H](Cc1ccccc1)N1C(=O)/C(=C/c2cccc(-c3nccs3)c2)SC1=S | – | – | – | – | – | 7.8 (≈ 17.2 µM) | 31.2 (≈ 69 µM) | – | 31.2 (≈ 69 µM) | 15.6 (≈ 34.5 µM) | 3.9 (≈ 8.62 µM) | 31.2 (≈ 69 µM)
5 | O=C(O)[C@H](Cc1ccccc1)N1C(=O)/C(=C/c2cccc(Oc3ccc(F)cc3)c2)SC1=S | – | – | – | – | – | 7.8 (≈ 16.3 µM) | 7.8 (≈ 16.3 µM) | – | 7.8 (≈ 16.3 µM) | 7.8 (≈ 16.3 µM) | – | 7.8 (≈ 16.3 µM)
6 | O=C(O)[C@@H](Cc1ccccc1)N1C(=O)/C(=C/c2cccc(Oc3ccc(F)cc3)c2)SC1=S | – | – | – | – | – | 1.95 (≈ 4.07 µM) | 1.95 (≈ 4.07 µM) | – | 1.95 (≈ 4.07 µM) | 1.95 (≈ 4.07 µM) | 1.95 (≈ 4.07 µM) | 1.95 (≈ 4.07 µM)
7 | O=C(O)[C@H](Cc1ccccc1)N1C(=O)/C(=C/c2ccccc2Cc2ccccc2)SC1=S | – | – | – | – | – | 7.8 (≈ 17 µM) | 7.8 (≈ 17 µM) | – | 3.9 (≈ 8.49 µM) | 15.6 (≈ 33.9 µM) | 15.6 (≈ 33.9 µM) | 7.8 (≈ 17 µM)
8 | O=C(O)[C@H](Cc1ccccc1)N1C(=O)/C(=C/c2cccc(Oc3cccc(F)c3)c2)SC1=S | – | – | – | – | – | 15.6 (≈ 32.5 µM) | 15.6 (≈ 32.5 µM) | – | 31.2 (≈ 65.2 µM) | 15.6 (≈ 32.5 µM) | – | 31.2 (≈ 65.2 µM)
9 | O=C(O)[C@@H](Cc1ccccc1)N1C(=O)/C(=C/c2cccc(Oc3ccc(Cl)c(Cl)c3)c2)SC1=S | – | – | – | – | – | 1.95 (≈ 3.68 µM) | 1.95 (≈ 3.68 µM) | – | 3.9 (≈ 7.35 µM) | 1.95 (≈ 3.68 µM) | 3.9 (≈ 7.35 µM) | 15.6 (≈ 29.4 µM)
10 | O=C(c1ccccc1)c1cccc(/C=C2\SC(=S)N([C@@H](Cc3ccccc3)C(=O)O)C2=O)c1 | – | – | – | – | – | 3.9 (≈ 8.24 µM) | 7.8 (≈ 16.5 µM) | – | 3.9 (≈ 8.24 µM) | 3.9 (≈ 8.24 µM) | – | 7.8 (≈ 16.5 µM)
11 | CC1(C)S[C@@H]2[C@H](NC(=O)Cc3ccccc3)C(=O)N2[C@H]1C(=O)O [PENICILLIN G] | – | – | – | – | – | 62.5 (≈ 187 µM) | 15.6 (≈ 46.7 µM) | – | 125 (≈ 374 µM) | 31.2 (≈ 93.5 µM) | 250 (≈ 748 µM) | 62.5 (≈ 187 µM)
12 | COc1ccc(Oc2cccc(/C=C3\SC(=S)N([C@@H](Cc4ccccc4)C(=O)O)C3=O)c2)cc1 | – | – | – | – | – | 7.8 (≈ 15.9 µM) | 7.8 (≈ 15.9 µM) | – | 15.6 (≈ 31.7 µM) | 7.8 (≈ 15.9 µM) | – | 7.8 (≈ 15.9 µM)
13 | O=C(O)[C@H](Cc1ccccc1)N1C(=O)/C(=C/c2cccc(Cc3ccc(Cl)c(Cl)c3)c2)SC1=S | – | – | – | – | – | 15.6 (≈ 29.5 µM) | 31.2 (≈ 59.1 µM) | – | 31.2 (≈ 59.1 µM) | 31.2 (≈ 59.1 µM) | 15.6 (≈ 29.5 µM) | 62.5 (≈ 118 µM)
14 | O=C(O)[C@@H](Cc1ccccc1)N1C(=O)/C(=C/c2cccc(Oc3ccc(Cl)cc3)c2)SC1=S | – | – | – | – | – | 1.95 (≈ 3.93 µM) | 3.9 (≈ 7.86 µM) | – | 1.95 (≈ 3.93 µM) | 1.95 (≈ 3.93 µM) | 1.95 (≈ 3.93 µM) | 3.9 (≈ 7.86 µM)
15 | O=C(O)[C@H](Cc1ccccc1)N1C(=O)/C(=C/c2ccccc2Oc2ccc(Cl)c(Cl)c2)SC1=S | – | – | – | – | – | 3.9 (≈ 7.35 µM) | 7.8 (≈ 14.7 µM) | – | 3.9 (≈ 7.35 µM) | 3.9 (≈ 7.35 µM) | 1.95 (≈ 3.68 µM) | 3.9 (≈ 7.35 µM)
16 | O=C(O)[C@H](Cc1ccccc1)N1C(=O)/C(=C/c2ccccc2OCc2ccccc2)SC1=S | – | – | – | – | – | 15.6 (≈ 32.8 µM) | 7.8 (≈ 16.4 µM) | – | 7.8 (≈ 16.4 µM) | 7.8 (≈ 16.4 µM) | 7.8 (≈ 16.4 µM) | 15.6 (≈ 32.8 µM)
